The record followed here is ChEMBL document CHEMBL1250446, “Novel targets for Huntington's disease in an mTOR-independent autophagy pathway” (Nat Chem Biol, 2008).

Calls of active or inactive are those of the source. The calls are words filed in the database; no cut-off is given here.

One data set deals with HeLa. The experiment in a line: Induction of autophagy in human HeLa cells expressing EGFP-LC3 assessed as increase in LC3-2 level at 400 nM in presence of erythro-9-(3-(2-hydroxynonyl)adenine. It is filed as functional, cell-based.
In data set [1] the test system is COS-7. The experiment in a line: Induction of autophagy in african green monkey COS7 cells expressing EGFP-HDQ74 assessed as huntingtin mutant aggregation at 10 uM after 48 hrs. It is filed as functional, cell-based. As to conditions: Chlorocebus aethiops. The method, boiled down: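 COS-7 cells seeded at 1×10⁵/well for 24 h, then transfected with pEGFP-HDQ74 (1.5 μg/well) using LipofectAMINE for 4 h. Compound added, and cells fixed at 48 h and mounted in DAPI. About 200 EGFP-positive cells per sample were scored for presence of aggregates by a blinded observer. Triplicate, at least twice.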

Data set [2] relates to COS-7. The experiment in a line: Induction of autophagy in african green monkey COS7 cells expressing PLC-epsilon assessed as calpain activation at 2.5 uM after 30 mins by immunoblotting analysis. The class given is functional, cell-based. As to conditions: Chlorocebus aethiops. A digest of the protocol:
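Calpain activation in COS-7 after 30 min exposure, alongside 2.5 μM thapsigargin where applied; immunoblot of the active calpain small subunit.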
In general terms: In western blotting, separated proteins are transferred to a membrane and probed.

The test system of data set [3] is SK-N-MC. The experiment in a line: Cytotoxicity against human SK-N-MC cells expressing EGFP-HDQ74 at 1 uM after 48 hrs. The class given is cell-based.
The next data set has as its system SK-N-SH (Homo sapiens). The data set is described as follows: Induction of autophagy in human SK-N-SH cells expressing EGFP-HDQ74 assessed as reduction in EGFP-HDQ74 aggregation at 1 uM after 48 hrs by densitometric analysis.
Data set [4] concerns COS-7. The data set is described as follows: Induction of autophagy in african green monkey COS7 cells expressing EGFP-HDQ74/m-calpain assessed as decrease in EGFP-HDQ74 aggregation at 500 uM after 48 hrs. It is filed as functional, cell-based. The settings on record: Chlorocebus aethiops.
Data set [5] has as its system COS-7. The experiment in a line: Inhibition of Gsalpha in african green monkey COS7 cells expressing EGFP-HDQ74/m-calpain assessed as increase in LC3-2 level by autophagy induction assay. The class given is functional, cell-based. As to conditions: Chlorocebus aethiops.
A further data set relates to PC-12. The experiment in a line: Induction of autophagy in rat stable inducible PC12 cells expressing A53T alpha-synuclein assessed as A53T alpha-synuclein clearance at 500 uM after 24 hrs by densitometric analysis. The class given is functional, cell-based. The method, boiled down:
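Inducible PC12 A53T α-synuclein (HA) cells induced with 1 μg/ml doxycycline for 48 h. Doxycycline then removed for 24 h with compound or DMSO. Remaining protein measured by anti-HA immunoblot, densitometry relative to actin.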

Data set [6] deals with SK-N-SH. The data set is described as follows: Induction of autophagy in human SK-N-SH cells expressing EGFP-HDQ74 assessed as reduction in EGFP-HDQ74 aggregation at 500 uM after 48 hrs by densitometric analysis. The class given is functional, cell-based.
The species named for data set [7] is Danio rerio. The experiment in a line: Protection of neurodegeneration in zebrafish Huntington's disease model expressing EGFP-tagged huntingtin exon with EGFP-HDQ71 in rod photoreceptor assessed as decrease in […] aggregation at 3 uM. It is filed as functional, organism-based. A digest of the protocol:
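Transgenic zebrafish larvae raised in PTU to 3 d.p.f., then dark-reared 3–9 d.p.f. with drug in E3 medium (pH 7.2), refreshed daily. Fixed fish were cryosectioned at 12 μm and aggregates counted over 96 μm of the central eye. Means from 10 fish per group; ANOVA with Dunnett's test.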

The species entered for data set [8] is Danio rerio. The experiment in a line: Protection of neurodegeneration in zebrafish Huntington's disease model expressing EGFP-tagged huntingtin exon with EGFP-HDQ71 in rod photoreceptor assessed as induction of rhodopsin expression at 3 uM. It is filed as functional, organism-based. The method, boiled down:
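Zebrafish larvae dark-reared 3–9 d.p.f. with drug in E3, refreshed daily, then lysed in RIPA/DTT. Western blot with anti-rhodopsin (Zpr3, 1:1000), anti-Zpr1 and anti-EGFP antibodies; ECL detection.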

Another data set is filed under the species Mus musculus. The data set is described as follows: Induction of autophagy in Atg deficient mouse […] expressing EGFP-HDQ74 at 1 uM after 48 hrs. It is filed as functional.
Data set [9] deals with SK-N-MC. The experiment in a line: Induction of autophagy in Atg positive human SK-N-MC cells expressing EGFP-HDQ74 at 1 uM after 48 hrs. The class given is functional, cell-based.
Data set [10] deals with SK-N-SH. The experiment in a line: Induction of autophagy in human SK-N-SH cells expressing EGFP-HDQ74/m-calpain assessed as inhibition of EGFP-HDQ74 aggregation at 1 uM after 48 hrs. The class given is functional, cell-based.
For data set [11], the species on record is Danio rerio. The experiment in a line: Protection of neurodegeneration in zebrafish Huntington's disease model expressing EGFP-tagged huntingtin exon with EGFP-HDQ71 in rod photoreceptor assessed as loss of rhodopsin expression at 3 uM.
The species entered for data set [12] is Danio rerio. The data set is described as follows: Protection of neurodegeneration in zebrafish Huntington's disease model expressing EGFP-tagged huntingtin exon with EGFP-HDQ71 in rod photoreceptor assessed as decrease in […] aggregation at 3 uM.

As to `CCCCCC[C@@H]([C@@H](C)O)n1cnc2c(N)ncnc21` (relative stereo), the outcome with HeLa was inactive.
As for `CO[C@@H]1[C@@H]2OP(=O)(O)OC[C@H]2O[C@H]1n1c(Sc2ccc(Cl)cc2)nc2c(N)ncnc21`, the result in the data set with COS-7 [1] and with COS-7 [2] was inactive.
`Clc1cccc(Cl)c1N=C1NCCN1` [CLONIDINE]: in the data set with SK-N-MC [3], the Activity result is recorded as “Non-toxic”.
Regarding `CN(C)C(=O)C(CCN1CCC(O)(c2ccc(Cl)cc2)CC1)(c1ccccc1)c1ccccc1` [LOPERAMIDE], the Activity entry in the data set with SK-N-MC [3] is listed as “Non-toxic”. In addition, the outcome in the data set on SK-N-SH (Homo sapiens) was Active.
In the case of `O=C(Nc1cc(C(=O)Nc2ccc(S(=O)(=O)O)cc2S(=O)(=O)O)cc(C(=O)Nc2ccc(S(=O)(=O)O)cc2S(=O)(=O)O)c1)Nc1cc(C(=O)Nc2ccc(S(=O)(=O)O)cc2S(=O)(=O)O)cc(C(=O)Nc2ccc(S(=O)(=O)O)cc2S(=O)(=O)O)c1`, the result with COS-7 [4] and with COS-7 [5] was Active.
As for `O=C(Nc1ncnc2c1ncn2[C@@H]1O[C@@H]2COP(=O)(O)O[C@H]2[C@H]1O)c1ccccc1`, the outcome in the data set with COS-7 [2] was Active.
As for `C=C[C@@]1(C)CC(=O)[C@]2(O)[C@@]3(C)[C@@H](O)CCC(C)(C)[C@@H]3[C@H](O)[C@H](OC(C)=O)[C@@]2(C)O1`, the result in the data set on PC-12 and in the data set on SK-N-SH [6] was inactive.
Consider `Clc1cccc(Cl)c1NC1=NCCN1`, for which the outcome in the data set listed under Danio rerio [7], in the data set listed under Danio rerio [8], in the data set with SK-N-MC [9], with SK-N-SH (Homo sapiens) and in the data set filed under Danio rerio [12] was Active. Moreover, the outcome in the data set filed under Mus musculus, with SK-N-SH [10] and in the data set listed under Danio rerio [11] was inactive.
